# An excerpt weighted towards active compounds, which were near 0.75% of everything screened.
# EBNA-1 inh – EBNA-1 DNA-binding inhibitors, primary screen, biochemical, fluorescence polarization | inhibition, % at 14.8 µM | hit rate 0.34% among 300,000; in the data active = inhibition above about 28%
# ZTA DNA inh – counter-screen for EBNA-1 inhibitors: inhibitors of Epstein-Barr virus ZTA. ZTA-DNA binding, fluorescence polarization. inhibition, % at 11 µM. hit rate 0.15% among 320,000. AID 2234; in the data active = inhibition above about 33%
# ASAP1 inh – inhibitors of human ASAP1 ArfGAP activity, primary screen, biochemical, fluorescence polarization. Arf-GAP with SH3 domain, ANK repeat and PH domain-containing protein 1 (Homo sapiens), …. ASAP1-stimulated ARF1 GTP hydrolysis, GDP FP detection. inhibition, % at 16.5 µM. hit rate 0.19% among 360,000; in the data active = inhibition above about 25%;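 also: 0% = vehicle with enzyme and substrate and 100% = no enzyme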
# Target sequence (Q9ULH1 325-724 limits assumed): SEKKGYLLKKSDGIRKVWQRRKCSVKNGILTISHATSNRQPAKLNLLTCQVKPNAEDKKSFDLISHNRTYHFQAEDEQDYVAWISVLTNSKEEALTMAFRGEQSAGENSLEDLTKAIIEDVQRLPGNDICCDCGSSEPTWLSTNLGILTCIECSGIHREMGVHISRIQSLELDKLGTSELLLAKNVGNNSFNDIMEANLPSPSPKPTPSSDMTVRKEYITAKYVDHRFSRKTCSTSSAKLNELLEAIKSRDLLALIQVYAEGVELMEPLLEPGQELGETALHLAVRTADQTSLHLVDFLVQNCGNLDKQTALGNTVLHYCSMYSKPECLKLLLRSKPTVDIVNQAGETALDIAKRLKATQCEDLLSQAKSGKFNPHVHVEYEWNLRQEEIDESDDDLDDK
# ARFGAP1 inh – inhibitors of rat ARFGAP1 GAP activity, primary screen, biochemical, fluorescence polarization, GDP tracer. ADP-ribosylation factor GTPase-activating protein 1 (Rattus norvegicus), Q62848. Arfgap1-stimulated ARF1 GTP hydrolysis, GDP FP detection. inhibition, % at 16.5 µM. hit rate 0.26% among 360,000. AID 651572, 2012;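 active = inhibition above a per-plate limit, mean inhibition of low control wells plus 3 SD, cut at about 25% in these data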;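 also: 0% = DMSO wells with enzyme and 100% = wells lacking Arfgap1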
# Target sequence (Q62848 1-136 limits assumed): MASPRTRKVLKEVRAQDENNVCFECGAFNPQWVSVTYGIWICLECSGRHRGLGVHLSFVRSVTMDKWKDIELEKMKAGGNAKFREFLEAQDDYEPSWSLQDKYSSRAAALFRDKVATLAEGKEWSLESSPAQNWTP
#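 Material: rat Arfgap1 catalytic domain, aa 1-136; also added: human ARF1(Δ1-17)-GTP substrate; compound dosing: one concentration, 16.5 µM, DMSO 1.26%; incubation: GTP hydrolysis reaction 2 h at 25 °C; measured by: Tracer-displacement fluorescence polarization with EDTA stop, 620/688 nm; evaluation: % inhibition from polarization; repeats: one replicate per compound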
# ASAP1 inh confirm – ASAP1 GAP activity inhibitors, confirmation, biochemical, fluorescence polarization, human, triplicate; shares compounds with ASAP1 inh; ASAP1-stimulated Arf1 GTPase, GDP fluorescence polarization; inhibition, % at 16.5 µM; hit rate 37% among 620;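 active = mean inhibition over triplicates exceeds the hit threshold derived for the earlier primary screening run, cut at about 25% in these data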
# The depositor's hits bear a star; / = no result given.
SMILES,EBNA-1 inh,ZTA DNA inh,ASAP1 inh,ARFGAP1 inh,ASAP1 inh confirm
O=C(C1CCC(CNS(=O)(=O)c2ccccc2)CC1)N1CCCCC1 (configuration not stated),4,3,28*,6,0
CCCn1c(N)c(C(=O)CSc2nc3ncc(Cl)cc3[nH]2)c(=O)n(C)c1=O,/,6,7,-7,/
Cc1ccc(C(=O)C(C)[n+]2cccc(C(N)=O)c2)cc1 (configuration not stated),11,6,15,6,/
NC1=C(Cl)C(=O)c2ccccc2C1=O,/,/,8,10,/
CCc1ccc(OCC(=O)N2CCc3ccccc32)cc1,8,1,26*,-16,10
COC(=O)C1=C(C)N(Cc2cccc(C(F)(F)F)c2)C(=NCc2ccc3c(c2)OCO3)NC1c1ccc(F)cc1 (configuration not stated),/,/,-5,12,/
Cc1csc2c(=O)sc(NC(=O)c3ccc(F)cc3)nc12,8,4,10,3,/
COc1cc2c3nnc(-c4ccc(F)cc4)c-3cn(Cc3cccc(F)c3)c2cc1OC,7,10,/,/,/
CCCc1nc2c(=O)n(C)c(=O)nc-2n(C)n1,/,/,-15,-10,/
Nc1c(C(=O)Nc2ccc3c(c2)OCCO3)nnn1Cc1ccc(Cl)cc1,12,14,12,8,/
O=C1CC(=O)N(Cc2ccco2)C(=O)N1,14,22,6,-8,/
CCc1ccc(CCOc2ccc(CC3SC(=O)NC3=O)cc2)nc1 (configuration not stated),3,-3,25*,12,3
O=C(Nc1ccc([N+](=O)[O-])cc1)Nc1ccc(OC(F)F)c(Cl)c1,-4,1,27*,14,23
CCOc1ccc2nc(NC(=O)c3cccc(N4C(=O)CCC4=O)c3)sc2c1,/,/,1,8,/
Cn1cccc1Cc1nnc(SCC(=O)N2CCOCC2)n1-c1ccc(F)cc1,5,2,25*,9,1
COc1ccc(C2CC(=O)C(c3ccc(Cl)cc3)=CN2Cc2ccccc2)cc1 (configuration not stated),/,/,-4,9,/
O=C1[C@@H]2CSCN2C(=O)CN1Cc1ccccc1F,-7,-13,-3,-6,/
O=C(CCc1ccccc1)Nc1ccc(NC(=O)c2ccco2)cc1,-4,-7,-6,-1,/
Cc1ccc(C(=O)O/N=C/c2c(C)nn(C)c2Cl)cc1,1,7,27*,4,0
O=c1[nH]c(Nc2ccc(F)cc2)cc2ccccc12,4,14,37*,43*,32*
Cc1cc(C)cc(NC(=O)CSc2nc(CSc3ccc(Cl)cc3)cc(=O)[nH]2)c1,16,27,26*,11,-4
O=C(NCC1CCCO1)c1ccc[nH]1 (configuration not stated),5,15,27*,10,-5
Cc1ccc(NC(=O)C(OC(=O)c2ccc(NC(N)=O)cc2)c2ccccc2)cc1Cl (configuration not stated),3,2,28*,11,19
O=C(CSc1nnc(SCc2ccc(Cl)cc2)s1)N/N=C/c1c[nH]c2ccccc12,16,18,4,14,/
O=C(COc1c(F)c(F)c(C(F)(F)F)c(F)c1F)Nc1ccc(N2CCOCC2)c(Cl)c1,-4,1,25*,6,7
SMILES,EBNA-1 inh,ZTA DNA inh,ASAP1 inh,ARFGAP1 inh,ASAP1 inh confirm
Cc1c(C(=O)NCc2ccc(Cl)c(Cl)c2)sc(=O)n1Cc1cccc(F)c1,/,/,25*,2,14
O=C(N/N=C/c1ccc([N+](=O)[O-])cc1)c1ccc(COc2ccccc2-c2ccccc2)cc1,-8,-26,31*,1,81*
CC(C)CC1O[C@@H](C)[C@@H]2CN3CCc4c([nH]c5ccccc45)[C@@H]3C[C@@H]2N1C (some centres not stated),/,/,-4,6,/
Cc1cc(NC(=O)C2CCN(C(=O)c3ccco3)CC2)ccc1Br,-8,-8,30*,3,1
NC(=O)[C@@H]1CCCN1C(=O)[C@H]1O[C@@H](n2ccc(N)nc2=O)[C@H](O)[C@@H]1O,/,/,-2,-2,/
Cc1noc(C)c1COc1ccc(C(=O)OCC(=O)NCc2ccccc2Cl)cc1,7,8,28*,8,2
COC1=CC(=O)c2nc(Cl)ccc2C1=O,/,/,38*,9,17
Cc1cccc(N=Nc2c(N)n[nH]c2-c2ccc(Cl)cc2)c1,9,18,26*,10,18
O=C(Nc1ccc(CSc2ccccc2)cc1)c1ccco1,-1,-1,25*,3,7
O=C(N[C@H](Cc1ccccc1)C(=O)NCC1CCCCC1)[C@H]1O[C@@H](n2ccc(=O)[nH]c2=O)[C@H](O)[C@@H]1O,/,/,19,1,/
O=C1c2cc(CO)cc(O)c2C(=O)c2c(O[C@@H]3OC(CO)[C@@H](O)[C@@H](O)[C@@H]3O)cccc21 (some centres not stated),-7,-5,-4,-2,/
N#Cc1cccc(NC(=O)CSc2ccc3c4c(cccc24)C(=O)c2ccccc2-3)c1,-4,-5,100*,24,111*
CCCc1nc2ccc(NC(C)=O)cc2c(=O)n1Cc1ccc(Cl)cc1,-15,3,28*,9,14
C[C@H](CCC(=O)OCc1cn(CC(=O)c2ccc(O)cc2)nn1)C1CC[C@H]2[C@@H]3CC[C@@H]4C[C@H](O)CC[C@]4(C)[C@H]3C[C@H](O)[C@]12C (some centres not stated),/,/,29*,24,17
Cc1ccccc1-c1ccc2c(c1)[C@@H]1C[C@H](N(C)C(=O)c3ccco3)[C@H]([C@H](C)O)CN1CC2,/,/,8,4,/
Cc1cc(N2CCN(C)CC2)nc2ccc(NC(=O)CCC3CCCC3)cc12,-3,-3,28*,24,39*
COCCn1c(SCc2nc(N)nc(Nc3ccccc3C)n2)nc2ccccc2c1=O,1,7,/,/,/
COC(=O)c1cc2c(c3c4cc(C)ccc4n(S(=O)(=O)c4ccc(OC)cc4)c13)C(=O)N(Cc1ccccc1OC)C2,/,/,11,-7,/
CCOc1ccc(CCNC(=O)CN2C(=O)NC3(CCCCC3C)C2=O)cc1OCC (configuration not stated),-2,7,-5,-7,/
C(=CCSc1ccccn1)CSc1ccccn1,/,/,3,0,/
Cc1cc(=O)oc2cc(OCc3c(F)cccc3Cl)ccc12,/,/,3,15,/

# High-throughput results from PubChem BioAssay.
